Assay [1] concerns Acinetobacter baumannii. As to the kind of experiment: Antimicrobial activity against Acinetobacter baumannii CL5973 at 32 ug/ml measured after 20 hrs by spectrophotometric method. Format: functional, organism-based. A digest of the protocol: (§1)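 Whole-cell growth-inhibition panel: Gram-negative E. coli ATCC25922, K. pneumoniae ATCC700603, P. aeruginosa PAO1 and A. baumannii CL5973, plus fungi A. fumigatus ATCC46645 and C. albicans ATCC64124. Method follows earlier-described protocols. Highest concentration tested 32 μg/mL.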

Assay [2] deals with Escherichia coli. Description: Antimicrobial activity against Escherichia coli ATCC 25922 at 32 ug/ml measured after 20 hrs by spectrophotometric method. Type of assay: functional, organism-based. A digest of the protocol:
as §1

Assay [3] relates to Pseudomonas aeruginosa. Description: Antimicrobial activity against Pseudomonas aeruginosa PAO1 at 32 ug/ml measured after 20 hrs by spectrophotometric method. Type of assay: functional, organism-based. A digest of the protocol:
as §1

Assay [4] has as its system Staphylococcus aureus. Description: Antimicrobial activity against methicillin-resistant Staphylococcus aureus MB5393 at 32 ug/ml measured after 20 hrs by spectrophotometric method. Format: functional, organism-based.
For assay [5], the system named is Candida albicans. Description: Antimicrobial activity against Candida albicans ATCC 64124 at 32 ug/ml measured after 20 hrs by spectrophotometric method. Format: functional, organism-based. Put shortly: as §1
For assay [6], the system named is Aspergillus fumigatus. Description: Antimicrobial activity against Aspergillus fumigatus ATCC 46645 at 32 ug/ml measured after 30 hrs by resazurin dye based assay. Type of assay: functional, organism-based. A digest of the protocol: as §1
In general terms: The colour change of resazurin is a common sign of viable cells or microbes.

For assay [7], the system named is Klebsiella pneumoniae. As to the kind of experiment: Antimicrobial activity against Klebsiella pneumoniae ATCC 700603 at 32 ug/ml measured after 20 hrs by spectrophotometric method. Type of assay: functional, organism-based. A digest of the protocol:
as §1

Another assay relates to A2058. As to the kind of experiment: Cytotoxicity against human A2058 cells measured after 24 hrs by MTT assay. Type of assay: functional, cell-based. The note with it: A2058, 24 h. A digest of the protocol: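 Human-derived A2058 epithelial melanoma cells, run alongside a panel of other human tumour lines by a previously reported protocol; IC50 values derived.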
On the technique in general: Tetrazolium assays rely on reduction of a dye to a coloured formazan, in cell work by metabolically active cells.

The subject of assay [8] is Staphylococcus aureus. As to the kind of experiment: Antimicrobial activity against methicillin-sensitive Staphylococcus aureus ATCC 29213 at 32 ug/ml measured after 20 hrs by spectrophotometric method. Type of assay: functional, organism-based.
Assay [9] has as its system Acinetobacter baumannii. As to the kind of experiment: Antimicrobial activity against Acinetobacter baumannii CL5973 at 4 ug/ml measured after 20 hrs by spectrophotometric method. Type of assay: functional, organism-based.
The subject of assay [10] is Escherichia coli. Description: Antimicrobial activity against Escherichia coli ATCC 25922 at 4 ug/ml measured after 20 hrs by spectrophotometric method. Format: functional, organism-based.
Assay [11] concerns Staphylococcus aureus. As to the kind of experiment: Antimicrobial activity against methicillin-sensitive Staphylococcus aureus ATCC 29213 at 4 ug/ml measured after 20 hrs by spectrophotometric method. Type of assay: functional, organism-based.
Assay [12] relates to Pseudomonas aeruginosa. Description: Antimicrobial activity against Pseudomonas aeruginosa PAO1 at 4 ug/ml measured after 20 hrs by spectrophotometric method. Format: functional, organism-based.
For assay [13], the system named is Klebsiella pneumoniae. As to the kind of experiment: Antimicrobial activity against Klebsiella pneumoniae ATCC 700603 at 4 ug/ml measured after 20 hrs by spectrophotometric method. Format: functional, organism-based.
The test system of assay [14] is Candida albicans. Description: Antimicrobial activity against Candida albicans ATCC 64124 at 4 ug/ml measured after 20 hrs by spectrophotometric method. Type of assay: functional, organism-based.
In assay [15] the test system is Aspergillus fumigatus. As to the kind of experiment: Antimicrobial activity against Aspergillus fumigatus ATCC 46645 at 4 ug/ml measured after 30 hrs by resazurin dye based assay. Type of assay: functional, organism-based.
For assay [16], the system named is Staphylococcus aureus. As to the kind of experiment: Antimicrobial activity against methicillin-resistant Staphylococcus aureus MB5393 at 4 ug/ml measured after 20 hrs by spectrophotometric method. Type of assay: functional, organism-based.

Among the data in ChEMBL document CHEMBL4196248, “Callyspongidic Acids: Amphiphilic Diacids from the Tropical Eastern Pacific Sponge Callyspongia cf. californica” (J Nat Prod, 2018) are Activity and IC50 values, retold here.

Calls of active or inactive are those of the source. No cut-off for these calls is given here.

The IC50 is the concentration at which inhibition is half-maximal. Turning to `CCCCCC/C=C\CCCC[C@H](C(=O)O)[C@@](O)(Cc1ccc(O)cc1)C(=O)O`, the result in the assay with Acinetobacter baumannii [1], with Escherichia coli [2], in the assay on Pseudomonas aeruginosa [3], with Staphylococcus aureus [4], in the assay with Candida albicans [5] and with Aspergillus fumigatus [6] was inactive. Besides, the result with Klebsiella pneumoniae [7] and in the assay with Staphylococcus aureus [8] was inactive. The same compound yielded a concentration for half-maximal inhibition (IC50) in the assay on A2058 of more than 30 µM.
As to `CCCCCCCCCC[C@H](C(=O)O)[C@@](O)(Cc1ccc(O)cc1)C(=O)O`, the outcome in the assay on Acinetobacter baumannii [1], with Escherichia coli [2], with Pseudomonas aeruginosa [3], in the assay with Staphylococcus aureus [4], with Candida albicans [5] and with Aspergillus fumigatus [6] was inactive. Moreover, the result with Klebsiella pneumoniae [7] and with Staphylococcus aureus [8] was inactive. Further, in the assay with A2058, the concentration for half-maximal inhibition (IC50) amounted to 26 µM.
Take `CCCCCCCCCCC[C@H](C(=O)O)[C@@](O)(Cc1ccc(O)cc1)C(=O)O`: the outcome in the assay with Acinetobacter baumannii [9], in the assay on Escherichia coli [10], in the assay on Staphylococcus aureus [11], with Pseudomonas aeruginosa [12], in the assay with Klebsiella pneumoniae [13] and with Candida albicans [14] was inactive. The result in the assay on Aspergillus fumigatus [15] and in the assay with Staphylococcus aureus [16] was inactive. 3.2 µM corresponded to half-maximal inhibition in the assay on A2058 (IC50).
For `CCCCCCCCCCCC[C@H](C(=O)O)[C@@](O)(Cc1ccc(O)cc1)C(=O)O`, the outcome in the assay on Acinetobacter baumannii [1], in the assay on Escherichia coli [2], in the assay with Pseudomonas aeruginosa [3], in the assay on Staphylococcus aureus [4], with Candida albicans [5] and in the assay with Aspergillus fumigatus [6] was inactive. The outcome in the assay on Klebsiella pneumoniae [7] and in the assay on Staphylococcus aureus [8] was inactive. Further, in the assay with A2058, the half-inhibitory concentration (IC50) was 30 µM.
